Test results reported in ChEMBL document CHEMBL3808274, “Discovery and characterization of a novel series of N-phenylsulfonyl-1H-pyrrole picolinamides as positive allosteric modulators of the metabotropic glutamate receptor 4 (mGlu4)” (Bioorg Med Chem Lett, 2016).

Columns and labels:
[1] = target: T1, Metabotropic glutamate receptor 4 (Homo sapiens, UniProt Q14833); assay: Positive allosteric modulation of human mGlu4 receptor assessed as increase in glutamate-induced calcium mobilization at 30 uM relative to PHCCC; type: functional
T1 sequence (Q14833 whole entry): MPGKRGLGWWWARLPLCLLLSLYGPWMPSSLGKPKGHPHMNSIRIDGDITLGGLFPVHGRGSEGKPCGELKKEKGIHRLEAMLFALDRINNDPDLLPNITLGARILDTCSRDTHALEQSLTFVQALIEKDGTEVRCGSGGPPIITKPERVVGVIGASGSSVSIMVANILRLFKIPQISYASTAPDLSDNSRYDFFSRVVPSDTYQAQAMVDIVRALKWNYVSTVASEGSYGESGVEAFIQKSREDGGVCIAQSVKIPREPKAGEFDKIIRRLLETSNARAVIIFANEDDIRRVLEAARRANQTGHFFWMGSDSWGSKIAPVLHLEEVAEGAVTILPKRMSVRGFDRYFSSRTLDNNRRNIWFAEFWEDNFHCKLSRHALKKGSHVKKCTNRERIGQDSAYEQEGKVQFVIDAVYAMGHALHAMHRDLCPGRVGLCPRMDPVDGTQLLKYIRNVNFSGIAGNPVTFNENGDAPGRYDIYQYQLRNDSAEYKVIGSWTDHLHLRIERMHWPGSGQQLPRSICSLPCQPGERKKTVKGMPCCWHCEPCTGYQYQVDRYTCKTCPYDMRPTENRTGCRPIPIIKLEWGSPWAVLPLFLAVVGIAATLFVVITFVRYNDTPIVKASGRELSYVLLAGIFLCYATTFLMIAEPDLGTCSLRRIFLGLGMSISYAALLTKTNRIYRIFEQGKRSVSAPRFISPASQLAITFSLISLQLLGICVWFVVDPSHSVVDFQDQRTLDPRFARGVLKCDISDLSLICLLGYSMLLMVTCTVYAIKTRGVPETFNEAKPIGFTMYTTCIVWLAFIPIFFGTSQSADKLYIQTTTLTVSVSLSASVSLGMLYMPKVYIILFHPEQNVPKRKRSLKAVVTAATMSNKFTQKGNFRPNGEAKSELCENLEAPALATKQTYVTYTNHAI
Method in brief: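 Calcium mobilization assay at human mGlu4; response amplitude with 30 µM test compound normalized to the standard PHCCC and expressed as %GluMax.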

[2] = target: T1, Metabotropic glutamate receptor 4; assay: Positive allosteric modulation of human mGlu4 receptor assessed as increase in glutamate-induced calcium mobilization; type: functional
Method in brief: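 Calcium mobilization assay in cells expressing human mGlu4; potentiation of the glutamate response measured; EC50 values are the average of n = 3.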

[3] = Plasma clearance in rat at 1 mg/kg, iv; type: ADME, organism-based
Method in brief: (§1)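 Rat IV dosing at 1 mg/kg; plasma PK parameters (clearance, half-life, MRT, Vss, AUC) derived from plasma concentration-time profile.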

[4] = Half life in rat at 1 mg/kg, iv; type: ADME, organism-based; settings: in vivo; method in brief: as §1
Plasma = assay: Fraction unbound in rat plasma by equilibrium dialysis method; type: ADME, cell-free
Method in brief: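 Protein binding in rat plasma measured by equilibrium dialysis; fraction unbound (Fu) reported.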

[5] = AUC in rat at 1 mg/kg, iv; type: ADME, organism-based; settings: in vivo; method in brief: as §1
[6] = Volume of distribution at steady state in rat at 1 mg/kg, iv; type: ADME, organism-based; settings: in vivo, read-out: Vdss; method in brief: as §1
[7] = Mean residence time in rat at 1 mg/kg, iv; type: ADME, organism-based; settings: in vivo; method in brief: as §1
[8] = Ratio of drug level in rat brain to plasma at 10 mg/kg, po incubated for 1 hr; type: ADME, organism-based; settings: read-out: BPR
Method in brief: (§2)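 Rats dosed orally at 10 mg/kg, with vehicle or co-dosed with the pan-irreversible P450 inhibitor 1-aminobenzotriazole (ABT); samples taken at 1 h from systemic plasma, hepatic portal vein plasma and brain. Brain:plasma and systemic:HPV ratios are calculated from these concentrations.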

[9] = Drug level in rat brain at 10 mg/kg, po coadministered with panirreversible P450 inhibitor ABT incubated for 1 hr; type: ADME, organism-based; settings: read-out: Drug uptake; method in brief: as §2
[10] = Plasma concentration in rat hepatic portal vein at 10 mg/kg, po incubated for 1 hr; type: ADME, organism-based; method in brief: as §2
[11] = Systemic plasma concentration in rat at 10 mg/kg, po incubated for 1 hr; type: ADME, organism-based
Method in brief: (§3)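 Rats dosed orally at 10 mg/kg, either with vehicle or co-dosed with 1-aminobenzotriazole (ABT), a pan-irreversible cytochrome P450 inhibitor. At 1 h post-dose, systemic plasma, hepatic portal vein plasma and brain were sampled. Drug concentrations were measured in each matrix, and brain:plasma ratios were derived from these levels.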

[12] = Ratio of systemic plasma concentration to hepatic portal vein plasma concentration in rat at 10 mg/kg, po coadministered with panirreversible P450 inhibitor ABT; type: ADME, organism-based; settings: in vivo; method in brief: as §2
[13] = Ratio of systemic plasma concentration to hepatic portal vein plasma concentration in rat at 10 mg/kg, po; type: ADME, organism-based; settings: in vivo; method in brief: as §2
[14] = Ratio of drug level in rat brain to plasma at 10 mg/kg, po coadministered with panirreversible P450 inhibitor ABT incubated for 1 hr; type: ADME, organism-based; settings: read-out: BPR; method in brief: as §3
[15] = Plasma concentration in rat hepatic portal vein at 10 mg/kg, po coadministered with panirreversible P450 inhibitor ABT incubated for 1 hr; type: ADME, organism-based; method in brief: as §2
[16] = Systemic plasma concentration in rat at 10 mg/kg, po coadministered with panirreversible P450 inhibitor ABT incubated for 1 hr; type: ADME, organism-based; method in brief: as §3
[17] = Drug level in rat brain at 10 mg/kg, po incubated for 1 hr; type: ADME, organism-based; settings: read-out: Drug uptake; method in brief: as §2

Row | %max [1] | EC50 [2] | Compound | further results
1 | 119% | 174 nM | O=C(Nc1ccn(S(=O)(=O)Cc2ccccc2Cl)c1)c1ccccn1 | 
2 | 88.7% | 188 nM | O=C(Nc1ccn(S(=O)(=O)Cc2ccc(C(F)(F)F)cc2)c1)c1ccccn1 | 
3 | 80.3% | 62 nM | Cc1ccc(S(=O)(=O)n2ccc(NC(=O)c3ccccn3)c2)cc1C | clearance [3]: 37.2 mL/min/kg; half-life [4]: 4.2 h; Fu (Plasma): 0.012; AUC [5]: 448 ng·h/mL; Vd [6]: 5.5 L/kg; MRT [7]: 2.48 h
4 | 88.8% | 122 nM | Cc1ccc(S(=O)(=O)n2ccc(NC(=O)c3ccccn3)c2)cc1 | Fu (Plasma): 0.009
5 | 33.5% | > 30000 nM | O=C(Nc1ccn(S(=O)(=O)C(F)(F)c2ccccc2F)c1)c1ccccn1 | 
6 | 59.6% | 2970 nM | CC(c1ccccc1)S(=O)(=O)n1ccc(NC(=O)c2ccccn2)c1 (stereo not drawn) | 
7 | 98.9% | 268 nM | Cc1cc(S(=O)(=O)n2ccc(NC(=O)c3ccccn3)c2)ccc1F | 
8 | 99.3% | 295 nM | Cc1nc(NC(=O)c2ccccn2)sc1S(=O)(=O)Cc1c(F)cccc1F | 
9 | 120% | 217 nM | CCc1nc(NC(=O)c2ccccn2)sc1S(=O)(=O)Cc1ccc(Cl)cc1F | 
10 | 94.8% | 448 nM | Cc1nc(NC(=O)c2ccccn2)sc1S(=O)(=O)Cc1ccccc1Cl | 
11 | 112% | 4140 nM | Cc1nc(NC(=O)c2ccccn2)sc1S(=O)(=O)Cc1ccc(Cl)cc1F | 
12 | 35.6% | 739 nM | O=C(Nc1ccn(S(=O)(=O)c2ccc(C(F)(F)F)cc2)c1)c1ccccn1 | 
13 | 112% | 4180 nM | Cc1cccc(CS(=O)(=O)n2ccc(NC(=O)c3ccccn3)c2)c1 | 
14 | 78.8% | 740 nM | O=C(Nc1ccn(S(=O)(=O)c2ccc(F)cc2)c1)c1ccccn1 | 
15 | 117% | 251 nM | O=C(Nc1ccn(S(=O)(=O)Cc2ccccc2F)c1)c1ccccn1 | 
16 | 93.5% | 547 nM | Cc1nc(NC(=O)c2ccccn2)sc1S(=O)(=O)Cc1ccc(F)cc1F | 
17 | 98.6% | 572 nM | O=C(Nc1ccn(S(=O)(=O)Cc2cccc(F)c2)c1)c1ccccn1 | 
18 | 35.1% | 83 nM | O=C(Nc1ncc(S(=O)(=O)Cc2ccc(Cl)cc2F)s1)c1ccccn1 | 
19 | 84.8% | 104 nM | Cc1cccc(S(=O)(=O)n2ccc(NC(=O)c3ccccn3)c2)c1 | Fu (Plasma): 0.001
20 | 122% | 84 nM | O=C(Nc1ccn(S(=O)(=O)Cc2ccc(F)cc2Cl)c1)c1ccccn1 | 
21 | 140% | 398 nM | O=C(Nc1ccn(S(=O)(=O)Cc2ccc(Cl)cc2)c1)c1ccccn1 | 
22 | 109% | 150 nM | CCc1nc(NC(=O)c2ccccn2)sc1S(=O)(=O)Cc1c(F)cccc1F | 
23 | 30.6% | 189 nM | O=C(Nc1ncc(S(=O)(=O)Cc2ccccc2Cl)s1)c1ccccn1 | 
24 | 72.9% | 440 nM | O=C(Nc1ccn(S(=O)(=O)c2ccc(Cl)nc2)c1)c1ccccn1 | 
25 | 71% | 1020 nM | O=C(Nc1ccn(S(=O)(=O)C(F)c2ccccc2F)c1)c1ccccn1 (stereo not drawn) | 
26 | 103% | 1240 nM | O=C(Nc1ccn(S(=O)(=O)c2ccc(Cl)cc2)c1)c1ccccn1 | Fu (Plasma): 0.004
27 | 109% | 190 nM | O=C(Nc1ccn(S(=O)(=O)Cc2ccc(F)cc2F)c1)c1ccccn1 | 
28 | 92.9% | 148 nM | Cc1ccc(S(=O)(=O)n2cc(NC(=O)c3ccccn3)cn2)cc1C | Fu (Plasma): 0.005
29 | 35.3% | 242 nM | O=C(Nc1cnn(S(=O)(=O)c2ccc(C(F)(F)F)cc2)c1)c1ccccn1 | 
30 | 83% | 344 nM | O=C(Nc1ccn(S(=O)(=O)c2ccc(Cl)cn2)c1)c1ccccn1 | 

Row | Compound | %max [1] | EC50 [2] | further results
31 | Cc1cc(S(=O)(=O)n2ccc(NC(=O)c3ccccn3)c2)ccc1Cl | 72.2% | 163 nM | Kp at 1 h [8]: 1; clearance [3]: 86.8 mL/min/kg; half-life [4]: 2.78 h; concentration at 1 h [9]: 176 ng/g; concentration at 1 h [10]: 731 ng/mL; Fu (Plasma): 0.004; concentration at 1 h [11]: 7.4 ng/mL; AUC [5]: 192 ng·h/mL; Ratio [12]: 0.26; Ratio [13]: < 0.01; Kp at 1 h [14]: 1; Vd [6]: 7.4 L/kg; concentration at 1 h [15]: 764 ng/mL; MRT [7]: 1.41 h; concentration at 1 h [16]: 198 ng/mL; concentration at 1 h [17]: 8.1 ng/g
